Data reported in ChEMBL document CHEMBL3526009, “Breast cancer resistance protein (ABCG2) determines distribution of genistein phase II metabolites: reevaluation of the roles of ABCG2 in the disposition of genistein” (Drug Metab Dispos, 2012).

How the values were obtained:
[1] = Stability in potassium phosphate buffer at pH 7.4 up to 4 hrs; format: physicochemical; conditions: pH 7.4, 4 h
Procedure, shortened: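 Negative control run under the blood-incubation conditions but in 50 mM potassium phosphate buffer, pH 7.4, instead of blood. Genistein glucuronides (G-7-G plus G-4′-G, with aglycone) or sulfates (G-7-S plus G-4′-S, with aglycone) held at 37°C in a shaking water bath up to 4 h. Sampled at 0, 60, 120 and 240 min and read by UPLC-MS/MS.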

Blood = assay: Stability in Wistar rat blood at 3 uM up to 4 hrs by UPLC-MS/MS analysis; format: ADME, tissue-based
Procedure, shortened: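 Genistein glucuronide mixture (G-7-G plus G-4′-G, 3 μM) with 3.8 μM genistein incubated in fresh rat whole blood, 37°C shaking water bath. Sampled at 0, 60, 120 and 240 min. Reaction stopped with acetonitrile containing daidzein internal standard. Genistein and conjugates quantified by UPLC-MS/MS using multiple reaction monitoring. n = 3.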

[2] = Drug transport in human Caco2 cells assessed as basolateral excretion of compound treated with genistein at 10 uM after 4 hrs by UPLC-MS/MS analysis in presence of BCRP inhibitor Ko143; format: ADME, cell-based; conditions: caco-2, 4 h
Procedure, shortened: (§1)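 Caco-2 TC7 monolayers on 3 μm polycarbonate inserts, used 19–22 days post-seeding (TEER ≥460 Ω/cm2). Genistein 2 or 10 μM in HBSS pH 7.4 applied apically, ±5 μM Ko143 apically; sampling both sides at 0–4 h hourly with replacement, triplicate. Genistein and four conjugates plus intracellular amounts at 4 h by UPLC-MS/MS; mass balance versus dose added.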

[3] = Drug transport in human Caco2 cells assessed as basolateral excretion of compound treated with genistein at 2 uM after 4 hrs by UPLC-MS/MS analysis in presence of BCRP inhibitor Ko143; format: ADME, cell-based; conditions: caco-2, 4 h; procedure, shortened: as §1

| Compound | Stability [1] | Stability (Blood) | Drug transport [2] | Drug transport [3] |
| --- | --- | --- | --- | --- |
| O=c1c(-c2ccc(O)cc2)coc2cc(OS(=O)(=O)O)cc(O)c12 | Stable | Stable | Active | Active |
| O=c1c(-c2ccc(OS(=O)(=O)O)cc2)coc2cc(O)cc(O)c12 | Stable | Stable | Active | Active |
